Screens: PubChem, several laboratories
Apaf1 inhib – inhibitors of human Apaf-1 apoptosome, primary screen, biochemical, DEVD-Rh110 fluorescence, uHTS | Apoptotic protease-activating factor 1 (Homo sapiens), O14727 | reconstituted apoptosome caspase-3 activity | inhibition, % at 20 µM | 0.71% of 330,000 active; active = inhibition of at least 40% at 20 µM;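 note: plate controls were DMSO wells for no effect and DEVD-CHO caspase inhibitor wells for full effect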
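Material: reconstituted apoptosome with Apaf-1, cytochrome c, caspase-9, procaspase-3, dATP / Buffer or medium: pH 7.5 Hepes buffer with CHAPS, BSA, DTT / Also added: cytochrome c with DEVD-Rh110 / Schedule: compound with Apaf-1, dATP, procaspase-3 30 min, then 50 min reaction, room temperature / Technique: rhodamine 110 fluorescence at Ex 480/Em 540 nm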
M18AAP inhibitor – PfM18AAP inhibitors, malaria aminopeptidase, primary screen, biochemical, QFRET, recombinant enzyme. M18 aspartyl aminopeptidase (Plasmodium falciparum 3D7). H-Glu-NHMec fluorogenic cleavage. inhibition, % at 7.35 µM. 1.2% of 290,000 active. AID 1822, 2009;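 active = inhibition above the campaign mean inhibition over all tested compounds plus 3 SD, cut at about 28% in these data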;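 note: 0% = plate median of test compound wells and 100% = 2 mM ZnCl2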
EBNA-1 inh – EBNA-1 DNA-binding inhibitors, primary screen, biochemical, fluorescence polarization | inhibition, % at 14.8 µM | 0.34% of 300,000 active | AID 1950, 2009; in the data active = inhibition above about 28%
UBC13 inh – UBC13 polyubiquitin chain formation inhibitors, primary screen, biochemical, TR-FRET, uHTS. Ubiquitin-conjugating enzyme E2 N (Homo sapiens), P61088. inhibition, % at 20 µM. 0.47% of 330,000 active. AID 485273, 2010; in the data active = inhibition above about 45%, passing the limit was not always enough
ZTA DNA inh – ZTA (EBV) inhibition in EBNA-1 counter-screen; P03206; ZTA-DNA binding, fluorescence polarization; inhibition, % at 11 µM; 0.15% of 320,000 active; in the data active = inhibition above about 33%
PfGluPho inh – PfG6PD enzyme inhibitors, primary screen, biochemical, fluorescence intensity, uHTS. glucose-6-phosphate dehydrogenase-6-phosphogluconolactonase (Plasmodium falciparum 3D7). inhibition, % at 20 µM. PfGluPho enzyme, NADPH resazurin-diaphorase fluorescence. 0.78% of 350,000 active;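 active = inhibition reaching at least a set limit at 20 µM in the primary screen, cut at about 59% in these data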;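 note: 0% = DMSO wells with substrate and 100% = DMSO wells lacking glucose-6-phosphate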
ZTA inh confirm – EBV Zta binding to ZRE DNA, inhibitors, confirmation, biochemical, fluorescence polarization, triplicate | 30% of 320 active | AID 2361, 2010 | inhibition, % at 11.1 µM | shares compounds with ZTA DNA inh;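 active = mean inhibition across triplicate runs above the hit threshold derived for the original primary screen, cut at about 33% in these data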;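 note: 0% = Zta with DMSO and 100% = wells lacking Zta protein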
EBNA-1 counter – EBNA-1 DNA-binding inhibition, counter-screen for ZTA inhibitor project, biochemical, fluorescence polarization | AID 2362, 2010 | inhibition, % at 14.8 µM | shares compounds with ZTA DNA inh | 320 tested, under 10 active; call rule not given here
Casp3 counter – CASP3 inhibitor validation, counterassay for project on UBE2N polyubiquitination blockers, biochemical, one dose; inhibition, % at 20 µM; shares compounds with UBC13 inh; Recombinant caspase-3, Caspase-Glo 3/7 luminescence, 60 min; 4% of 1,400 active; AID 488856, 2010;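 active = mean inhibition across replicates above about 26%, limit read from the data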;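 note: plate controls were DMSO with caspase-3 for no effect and DMSO wells lacking enzyme for full effect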
UBC13 conf – UBC13 polyubiquitination inhibitors, single-point retest, confirmation, biochemical, TR-FRET, single concentration; shares compounds with UBC13 inh; inhibition, % at 10 µM; 68% of 1,400 active; in the data active = inhibition above about 45%
* marks the source's active call; other numbers are inactive results; . = not tested or not shown. In the library only some 2.9% were active in any assay of this set; here they are far more common.

SMILES	Apaf1 inhib	M18AAP inhibitor	EBNA-1 inh	UBC13 inh	ZTA DNA inh	PfGluPho inh	ZTA inh confirm	EBNA-1 counter	others
C#CCOCCOCCOCCNc1nc(N2CCN(C(=O)CCCCCCCCCCNC(=O)[C@@H](CCSC)n3cc(CCO)nn3)CC2)nc(N2CCN(C(=O)CCCCCCCCCCNC(=O)[C@H](CCCN=C(N)N)n3cc(C[C@@H](C)CC)nn3)CC2)n1	62*	.	12	128*	141*	69*	62*	-2	Casp3 counter=-5;UBC13 conf=123*
CCn1c(SCC(=O)c2cc(C)n(C)c2C)nnc1-c1ccccc1	8	8	-3	-4	-8	28	.	.
Cc1ccc(/C=N/NC(=O)CSc2nc3ccccc3s2)o1	3	-2	2	2	3	41	.	.
Nc1nc(N)c2cc(Sc3ccc4ccccc4c3)ccc2n1	39	-3	2	50*	34*	-12	20	-4	Casp3 counter=3;UBC13 conf=37
O=C(O)/C(=C\c1ccc2ccccc2c1)c1cccc2ccccc12	-14	.	8	-3	36*	-4	2	8
CC(C)(C)c1ccc(NC(=O)COC(=O)C2CCCC2)cc1	24	.	.	-4	-8	20	.	.
O=C(CSc1ncnc2scc(-c3ccccc3)c12)N1CCN(Cc2ccc3c(c2)OCO3)CC1	1	0	14	-7	59*	2	160*	72*
CC(Oc1ccc2c(c1)c1ccnc3c4ccccc4c(=O)n2c13)C(=O)NCCN1CCOCC1 (stereo unspecified)	16	6	6	21	-4	30	.	.
C#CCOCCOCCOCCNc1nc(N2CCN(C(=O)CCCCCCCCCCNC(=O)[C@@H](CCC(=O)O)n3cc(CCCCCN)nn3)CC2)nc(N2CCN(C(=O)CCCCCCCCCCNC(=O)[C@H](CO)n3cc(CCCCCN)nn3)CC2)n1	54*	.	4	102*	37*	26	-7	-8	Casp3 counter=-4;UBC13 conf=74*
CC(C)c1ccc(NC(=O)COc2ccc(S(=O)(=O)N3CCOCC3)cc2)cc1	12	-13	2	4	35*	-12	18	-10
Clc1ccc2c(SCC3CO3)c3ccccc3nc2c1 (stereo unspecified)	.	.	.	.	.	18	.	.
CCc1ccc2nc(N(CCCN(C)C)C(=O)c3ccc(S(=O)(=O)N4CCCc5ccccc54)cc3)sc2c1	32	0	2	33	37*	25	7	0
CN(C)C(=O)CCCCCCCCC(=O)N(C)C	-10	2	8	7	33*	11	8	0
C#CCOCCOCCOCCNc1nc(N2CCN(C(=O)CCCCCCCCCCNC(=O)Cn3cc(CCCCCN)nn3)CC2)nc(N2CCN(C(=O)CCCCCCCCCCNC(=O)Cn3cc(C[C@@H](C)O)nn3)CC2)n1	71*	.	1	114*	46*	8	20	0	Casp3 counter=-2;UBC13 conf=114*
O=C(NCC1CCN(S(=O)(=O)c2ccccc2)CC1)Nc1ccc(F)cc1F	5	0	-4	-8	-16	9	.	.
O=C(O)CC(NC(=O)CCc1ccccc1)c1ccc(Cl)cc1 (stereo unspecified)	3	1	11	-1	62*	-2	-1	-5
CCCc1cc2c(cc1NC(=O)c1ccccc1C)OCO2	3	-21	-1	6	-7	-2	.	.
CCN(CC)C(=O)C1c2ccccc2Oc2ccccc21	-3	-6	6	-5	-16	-5	.	.
C=CCSc1nsc(NC(=O)Nc2ccc(F)cc2)n1	3	-12	-6	0	1	-11	.	.
C#CCOCCOCCOCCNc1nc(N2CCN(C(=O)CCCCCCCCCCNC(=O)[C@H]([C@@H](C)CC)n3cc(CCCCN=C(N)N)nn3)CC2)nc(N2CCN(C(=O)CCCCCCCCCCNC(=O)[C@@H]([C@H](C)O)n3cc(C)nn3)CC2)n1	45*	.	4	123*	68*	52	61*	1	Casp3 counter=-2;UBC13 conf=125*
COc1ccc(CCNC(=O)C2c3ccccc3C(=O)N2CCC(C)C)cc1OC (stereo unspecified)	9	-6	-18	4	75*	3	-6	5
Cc1ccc(NC(=O)Cn2ncc(Cl)c(Cl)c2=O)cc1S(=O)(=O)N1CCCCC1	2	.	.	-32	-16	1	.	.
COc1ccc(NC(=O)CCN2CCCC(C)C2)cc1 (stereo unspecified)	-8	10	5	6	52*	8	1	-10
CCCCN1C(=N)N([C@@H](C)CN2CCC[C@H]2CN2C(N)=NC[C@@H]2Cc2ccccc2)C[C@H]1[C@H](C)CC	21	.	.	19	.	6	.	.
Cc1ccc(NC(=O)COc2ccc(S(=O)(=O)N3CCOCC3)cc2)cc1	-7	-5	-6	4	-8	0	.	.
SMILES	Apaf1 inhib	M18AAP inhibitor	EBNA-1 inh	UBC13 inh	ZTA DNA inh	PfGluPho inh	ZTA inh confirm	EBNA-1 counter	others
Cc1ccc(C(C(=O)NC2CCCC2)N(Cc2ccc3c(c2)OCO3)C(=O)c2snc(C(N)=O)c2N)cc1 (stereo unspecified)	-16	2	5	18	57*	4	1	-9
COc1ccccc1NC(NC(=O)c1cccnc1)C(Cl)(Cl)Cl (stereo unspecified)	2	2	-15	-4	-9	2	.	.
Cn1c(SCC(=O)c2ccc3c(c2)Cc2ccccc2-3)nnc1-c1ccccc1	20	5	0	8	6	5	.	.
C[C@H]1CCC(=O)N([C@H](COc2ccccc2)Cc2ccccc2)CC1	13	4	14	9	40*	5	4	3
NC1=NC[C@H](c2ccccc2)N1CCCCC1CCCCC1	37	.	6	79*	33*	-6	2	-13	Casp3 counter=-3;UBC13 conf=72*
Cc1cccc(NC(=O)COc2ccc(/C=C\c3[nH]c(=O)[nH]c(=O)c3[N+](=O)[O-])cc2)c1	9	1	19	-6	44*	-10	42*	9
